{"source": "paper PMC12804367", "about": "(ESMO Open, 2025)", "key": {"advanced solid tumors": {"test_system": "advanced solid tumors", "settings": "cited from earlier work"}, "[1]": {"test_system": "patients with advanced solid tumors", "settings": "all patients; cited from earlier work"}, "kinases": {"test_system": "kinases", "settings": "cited from earlier work"}, "Plasma pharmacokinetics": {"test": "Plasma pharmacokinetics", "assay_type": "in vivo, human", "procedure,_shortened": "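Dose-escalation patients had blood drawn predose and 0.5, 1, 2, 3, 4, 6 and 24 h post-dose on cycle 1 day 1, and on cycle 1 day 8 for once-daily dosing only. Plasma parameters came from noncompartmental analysis in patients with evaluable plasma concentration data. Values are geometric means with geometric CV%, plus day 8/day 1 accumulation ratios of Cmax and AUC0-24.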"}, "[2]": {"test_system": "patients with advanced or metastatic solid tumors", "test": "Safety, tolerability and DLTs", "assay_type": "in vivo, human", "settings": "for Treatment-related AE: decreased appetite / Treatment-related AE: fatigue / Treatment-related AE: hyperglycemia / Treatment-related AE: pruritus / Treatment-related AE: rash: all patients (17)", "procedure,_shortened": "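3 + 3 escalation starting at 16 mg/day once daily or 24 mg/day intermittent (4 days on/3 days off) in 21-day cycles. AEs graded by CTCAE v5.0. DLTs were selected lab abnormalities or AEs at least possibly drug-related during cycle 1, assessed in patients with a DLT or ≥80% of planned doses taken.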"}, "[3]": {"settings": "cycle 1 day 1, 16 mg o.d., individual values (N = 2)"}, "[4]": {"settings": "cycle 1 day 1, 20 mg o.d., N = 6, geometric mean (CV%)"}, "[5]": {"settings": "cycle 1 day 1, 24 mg intermittent, N = 4, geometric mean (CV%)"}, "[6]": {"settings": "cycle 1 day 1, 28 mg intermittent, N = 3, geometric mean (CV%)"}, "[7]": {"settings": "cycle 1 day 8, 16 mg o.d., N = 3, geometric mean (CV%)"}, "[8]": {"settings": "cycle 1 day 8, 20 mg o.d., N = 6, geometric mean (CV%)"}, "[9]": {"settings": "all patients (N = 17), any grade"}, "[10]": {"settings": "all patients (N = 17), grade ≥3"}, "[11]": {"settings": "dose escalation intermittent 24 mg (n = 4)"}}, "note": "Where “and” joins values, the source holds several entries; their conditions need not be identical. Identical values can stand only once. Entries after “also recorded” stand apart in the source; their conditions may differ. Like-named read-outs stand apart in the source and are kept apart here. Marks after values point to notes of the source that are not given here."}
{"smiles": "C[C@]1(O)C[C@@](N)(c2ccc(-c3nc4n(c3-c3ccccc3)COc3ccncc3-4)cc2)C1", "note": "[TAS-117]", "values": [{"measurement": "Objective responses", "setting": "advanced solid tumors; PIK3CA-mutant endometrial cancer, 1 out of 16 patients", "value": 6.3, "unit": "%"}, {"measurement": "Objective responses", "setting": "advanced solid tumors; ovarian clear cell carcinoma, 3 out of 20 patients", "value": 15, "unit": "%"}, {"measurement": "Antitumor activity and safety", "setting": "advanced solid tumors; patients with advanced solid tumors", "value": "preliminary antitumor activity and a manageable safety profile"}, {"measurement": "Tolerability of 24-mg o.d. dose level", "setting": "[1]", "value": "intolerable skin toxicities"}, {"measurement": "Off-target inhibition of kinases", "setting": "kinases", "value": "no observed off-target inhibition of kinases"}, {"measurement": "Total exposure per week, 16 mg o.d. compared with 24-mg intermittent dosing", "setting": "Plasma pharmacokinetics; 16 mg o.d.", "value": "higher total exposure per week"}, {"measurement": "AUC0-24", "setting": "Plasma pharmacokinetics; [3]", "value": "180.7 ng·h/mL and 244.3 ng·h/mL"}, {"measurement": "AUC0-last", "setting": "Plasma pharmacokinetics; [3]", "value": "180.7 ng·h/mL and 244.3 ng·h/mL"}, {"measurement": "Cmax", "setting": "Plasma pharmacokinetics; [3]", "value": "12.8 ng/mL and 14.5 ng/mL"}, {"measurement": "Tmax", "setting": "Plasma pharmacokinetics; [3]", "value": "3.05 h and 20.88 h"}, {"measurement": "AUC0-24", "setting": "Plasma pharmacokinetics; [4]", "value": "333 (34.7) ng·h/ml"}, {"measurement": "AUC0-last", "setting": "Plasma pharmacokinetics; [4]", "value": "333 (34.7) ng·h/ml"}, {"measurement": "Cmax", "setting": "Plasma pharmacokinetics; [4]", "value": "21.5 (29.2) ng/ml"}, {"measurement": "Tmax", "setting": "Plasma pharmacokinetics; cycle 1 day 1, 20 mg o.d., N = 6, median (range)", "value": "2.06 (1.15-6.42) h"}, {"measurement": "AUC0-24", "setting": "Plasma pharmacokinetics; [5]", "value": "412.8 (30.6) ng·h/ml"}, {"measurement": "AUC0-last", "setting": "Plasma pharmacokinetics; [5]", "value": "290.5 (86) ng·h/ml"}, {"measurement": "Cmax", "setting": "Plasma pharmacokinetics; [5]", "value": "23.2 (33.9) ng/ml"}, {"measurement": "Tmax", "setting": "Plasma pharmacokinetics; cycle 1 day 1, 24 mg intermittent, N = 4, median (range)", "value": "2 (1.98-3.65) h"}, {"measurement": "AUC0-last", "setting": "Plasma pharmacokinetics; [6]", "value": "426.3 (180.7) ng·h/ml"}, {"measurement": "Cmax", "setting": "Plasma pharmacokinetics; [6]", "value": "48.1 (35.9) ng/ml"}, {"measurement": "Tmax", "setting": "Plasma pharmacokinetics; cycle 1 day 1, 28 mg intermittent, N = 3, median (range)", "value": "2 (0.92-5.65) h"}, {"measurement": "AUC0-24", "setting": "Plasma pharmacokinetics; cycle 1 day 1, 28 mg intermittent, individual values (n = 2)", "value": "754.4 ng·h/mL and 961.1 ng·h/mL"}, {"measurement": "AUC0-last", "setting": "Plasma pharmacokinetics; [7]", "value": "231.7 (157.2) ng·h/ml"}, {"measurement": "Cmax", "setting": "Plasma pharmacokinetics; [7]", "value": "33.3 (34.3) ng/ml"}, {"measurement": "Tmax", "setting": "Plasma pharmacokinetics; cycle 1 day 8, 16 mg o.d., N = 3, median (range)", "value": "4.08 (2-5.5) h"}, {"measurement": "AUC0-24", "setting": "Plasma pharmacokinetics; cycle 1 day 8, 16 mg o.d., individual value (n = 1)", "value": "811.3 ^b ng·h/ml"}, {"measurement": "AUC0-24", "setting": "Plasma pharmacokinetics; [8]", "value": "924 (54.5) ng·h/ml"}, {"measurement": "AUC0-last", "setting": "Plasma pharmacokinetics; [8]", "value": "924 (54.5) ng·h/ml"}, {"measurement": "Cmax", "setting": "Plasma pharmacokinetics; [8]", "value": "60.1 (58.8) ng/ml"}, {"measurement": "Tmax", "setting": "Plasma pharmacokinetics; cycle 1 day 8, 20 mg o.d., N = 6, median (range)", "value": "2.33 (1.02-5.58) h"}, {"measurement": "Exposure versus dose", "setting": "Plasma pharmacokinetics; dose range 16-28 mg, cycle 1 day 1 and day 8", "value": "generally increased with increasing doses; also recorded: dose-dependent increases"}, {"measurement": "DLTs", "setting": "[2]; 16 mg o.d.", "value": "no DLTs"}, {"measurement": "Time to resolution of DLT", "setting": "[2]; 20 mg o.d., grade 3 neutropenic infection, dose not modified", "value": "≤ 6", "unit": "days"}, {"measurement": "DLT event", "setting": "[2]; 20 mg o.d., one patient", "value": "grade 3 neutropenic infection"}, {"measurement": "DLT event", "setting": "[2]; 28 mg intermittent dosing, two patients", "value": "grade 3 oral mucositis; also recorded: grade 3 stomatitis"}, {"measurement": "Time to resolution of DLT (stomatitis)", "setting": "[2]; 28 mg intermittent, TAS-117 paused, per patient", "value": "≤ 6 days and ≤ 7 days"}, {"measurement": "Grade ≥3 TRAEs", "setting": "[2]; 16-mg o.d. dose cohort", "value": 33.3, "unit": "%"}, {"measurement": "TRAEs", "setting": "[2]; 16-mg o.d. dose cohort", "value": 66.7, "unit": "%"}, {"measurement": "TRAEs reported", "setting": "[2]; 16-mg o.d. dose level", "value": "rash (grade 3) and hyperglycemia (grade 2)"}, {"measurement": "Grade ≥3 TRAEs", "setting": "[2]; 20-mg o.d. dose cohort", "value": 66.7, "unit": "%"}, {"measurement": "TRAEs", "setting": "[2]; 20-mg o.d. dose cohort", "value": 100, "unit": "%"}, {"measurement": "Patients with treatment discontinued due to a TRAE", "setting": "[2]; 20-mg o.d. dose group", "value": 50.0, "unit": "%"}, {"measurement": "Patients with grade ≥3 TRAEs", "setting": "[2]; 20-mg o.d. dose level, out of six", "value": "four"}, {"measurement": "Any-grade TRAEs", "setting": "[2]; 24-mg intermittent dose group", "value": 50.0, "unit": "%"}, {"measurement": "Grade ≥3 TRAEs", "setting": "[2]; 24-mg intermittent dose group", "value": 25.0, "unit": "%"}, {"measurement": "Any-grade TRAEs", "setting": "[2]; 28-mg intermittent dose group", "value": 100.0, "unit": "%"}, {"measurement": "Grade ≥3 TRAEs", "setting": "[2]; 28-mg intermittent dose group", "value": 66.7, "unit": "%"}, {"measurement": "Patients with any TRAE", "setting": "[2]; DRC 16 mg o.d. (n = 1)", "value": "0 n (%)"}, {"measurement": "Treatment-related AE: decreased appetite", "setting": "[2]; all grade", "value": 17.6, "unit": "%"}, {"measurement": "Treatment-related AE: fatigue", "setting": "[2]; all grade", "value": 35.3, "unit": "%"}, {"measurement": "Treatment-related AE: hyperglycemia", "setting": "[2]; all grade", "value": 29.4, "unit": "%"}, {"measurement": "Treatment-related AE: pruritus", "setting": "[2]; all grade", "value": 29.4, "unit": "%"}, {"measurement": "Treatment-related AE: rash", "setting": "[2]; all grade", "value": 58.8, "unit": "%"}, {"measurement": "Treatment-related AE: decreased appetite", "setting": "[2]; grade ≥3", "value": 0, "unit": "%"}, {"measurement": "Treatment-related AE: fatigue", "setting": "[2]; grade ≥3", "value": 1, "unit": "%"}, {"measurement": "Treatment-related AE: hyperglycemia", "setting": "[2]; grade ≥3", "value": 1, "unit": "%"}, {"measurement": "Treatment-related AE: pruritus", "setting": "[2]; grade ≥3", "value": 0, "unit": "%"}, {"measurement": "Treatment-related AE: rash", "setting": "[2]; grade ≥3", "value": 17.6, "unit": "%"}, {"measurement": "Patients with any TRAE", "setting": "[2]; [9]", "value": "13 (76.5) n (%)"}, {"measurement": "TRAE: Decreased appetite", "setting": "[2]; [9]", "value": "3 (17.6) n (%)"}, {"measurement": "TRAE: Diarrhea", "setting": "[2]; [9]", "value": "3 (17.6) n (%)"}, {"measurement": "TRAE: Fatigue", "setting": "[2]; [9]", "value": "6 (35.3) n (%)"}, {"measurement": "TRAE: Hyperglycemia", "setting": "[2]; [9]", "value": "5 (29.4) n (%)"}, {"measurement": "TRAE: Nausea", "setting": "[2]; [9]", "value": "2 (11.8) n (%)"}, {"measurement": "TRAE: Pruritus", "setting": "[2]; [9]", "value": "5 (29.4) n (%)"}, {"measurement": "TRAE: Rash", "setting": "[2]; [9]", "value": "10 (58.8) n (%)"}, {"measurement": "TRAE: Rash maculopapular", "setting": "[2]; [9]", "value": "2 (11.8) n (%)"}, {"measurement": "TRAE: Stomatitis", "setting": "[2]; [9]", "value": "3 (17.6) n (%)"}, {"measurement": "Patients with any TRAE", "setting": "[2]; [10]", "value": "8 (47.1) n (%)"}, {"measurement": "TRAE: Fatigue", "setting": "[2]; [10]", "value": "1 (5.9) n (%)"}, {"measurement": "TRAE: Hyperglycemia", "setting": "[2]; [10]", "value": "1 (5.9) n (%)"}, {"measurement": "TRAE: Rash", "setting": "[2]; [10]", "value": "3 (17.6) n (%)"}, {"measurement": "TRAE: Rash maculopapular", "setting": "[2]; [10]", "value": "2 (11.8) n (%)"}, {"measurement": "TRAE: Stomatitis", "setting": "[2]; [10]", "value": "2 (11.8) n (%)"}, {"measurement": "Tolerability", "setting": "[2]; at the RP2D, 16 mg o.d.", "value": "tolerable, with a manageable safety profile; also recorded: tolerable, with a manageable AE profile"}, {"measurement": "Patients with any TRAE", "setting": "[2]; [11]", "value": "2 (50.0) n (%)"}, {"measurement": "TRAE: Fatigue", "setting": "[2]; [11]", "value": "2 (50.0) n (%)"}, {"measurement": "TRAE: Hyperglycemia", "setting": "[2]; [11]", "value": "1 (25.0) n (%)"}, {"measurement": "TRAE: Pruritus", "setting": "[2]; [11]", "value": "2 (50.0) n (%)"}]}
